Compound activity deposited in PubChem by several laboratories.
An excerpt weighted towards active compounds, which were near 9.6% of everything screened.
Lmaj promast – Leishmania major promastigote growth inhibition; Leishmania major promastigotes, resazurin fluorescence viability; inhibition, % at 10 µM; 200,000 compounds, 9% hits; AID 1063; in the data active means inhibition above about 50%;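 further: promastigotes grown with compound for 44 hours at 28 °C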
APP 5UTR inh – APP translation inhibition | SH-SY5Y APP 5'UTR-luciferase reporter, luminescence | inhibition, % at 2 µM | 190,000 compounds, 0.82% hits;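 active means inhibition above a set limit, derived from the sample mean plus 3 SD, cut at about 45% in these data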
Ba/F3 V617F tox – lowers viability of Ba/F3 cells expressing EpoR and JAK2V617F; ATP luminescence; inhibition, % at 5.6 µM; 220,000 compounds, 1.1% hits; AID 1446;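 active means inhibition above the campaign mean plus 3 SD over all tested compounds, cut at about 24% in these data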;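 further: cytokine-independent growth of Ba/F3 cells driven by EpoR plus mutant JAK2; 0% = DMSO-treated cells and 100% = JAK inhibitor I control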
MT stabilize HCS – microtubule stabilization, imaging screen; % tubulin-high responders, % at 10 µM; HeLa tubulin immunostaining HCS, 24 h; share of cells brighter than vehicle mean+2SD; 200,000 compounds, 0.83% hits;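 active means plate Z-score above 3 for both tubulin-high and condensed-nucleus cell shares, with cell loss under 80%, at 10 µM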;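 further: anti alpha tubulin signal scored within the nucleus-defined area of each cell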
b-catenin transl – beta-catenin nuclear translocation modulation | nuclear translocation activity, % at 5 µM | HeLa beta-catenin nuclear translocation, immunofluorescence imaging | 190,000 compounds, 0.3% hits;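 active means nuclear translocation activity above 50% at 5 µM, with a well cell count of 50 or more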;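 further: per-cell ratio of nuclear to cytoplasmic median beta-catenin stain intensity; plate controls were DMSO negative control for no effect and GSK-3 inhibitor IX positive control for full effect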
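Read-out: Nuclear/cytoplasmic beta-catenin signal ratio, % activation | Assay system: Human HeLa cell line | Times: 24 h compound exposure at 37°C, 5% CO2 | Signal: Fluorescence imaging of beta-catenin antibody stain plus DAPI | Dosing: 5 µM primary, 0.02–20 µM confirmation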
BaF3 parental – reduces parental Ba/F3 cell viability, JAK2V617F counter-screen. AID 1486. inhibition, % at 5.6 µM. CellTiter-Glo ATP luminescence. 220,000 compounds, 1.1% hits;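 active means inhibition above a per-campaign cutoff, the mean inhibition of all tested compounds plus 3 SD, cut at about 27% in these data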;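 further: 0% = DMSO wells and 100% = JAK Inhibitor I control wells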
An asterisk follows results filed as active; . = not tested or not shown.

SMILES | Lmaj promast | APP 5UTR inh | Ba/F3 V617F tox | MT stabilize HCS | b-catenin transl | BaF3 parental
CCOc1ccc(C(=O)Nc2ccccc2C#N)cc1[N+](=O)[O-] | 14 | -8 | 1 | 2 | 0 | 1
S=C(Nc1ccc(Br)cc1)N1CCn2cccc2C1c1cccnc1 (stereo not drawn) | 96* | 1 | -1 | 2 | 0 | 8
OC(COCCOc1ccc(Br)cc1)CN1CCN(Cc2ccccc2)CC1 (stereo not drawn) | 85* | 0 | 3 | 6 | -1 | 1
Cc1cc(NC(=O)Nc2cccc([N+](=O)[O-])c2)no1 | 5 | -8 | 0 | 2 | -1 | 90*
FC(F)(F)c1ccccc1-n1c(CN2CCCCC2)n[nH]c1=S | . | . | 0 | . | -1 | -14
N#CC1=C(N)OC2=C(CCC/C2=C/c2ccoc2)C1c1ccoc1 (stereo not drawn) | 0 | 2 | 2 | 3 | 0 | 0
CCCNCc1cc(Br)ccc1OCC(=O)NCCc1ccccc1 | 52* | 15 | 6 | 4 | -1 | 17
O=C(Oc1ccc(Cl)c2cccnc12)N1CCOCC1 | -6 | 3 | -2 | 1 | -1 | 1
CNCCOc1ccccc1-c1ccccc1 | 4 | -18 | -2 | 3 | -7 | 2
O=C(OCCN1C(=O)c2cccc3c(N4CCOCC4)ccc(c23)C1=O)c1cccc(Cl)c1 | 1 | 15 | -1 | 16* | 56* | 7
O=c1c(C/C=C/c2ccccc2)c(O)ccn1CCc1c[nH]c2ccccc12 | -2 | -2 | 1 | 5 | 0 | 7
Cn1c(=O)c(=O)n(C)c2cc(S(=O)(=O)N3CCN(c4cccc(C(F)(F)F)c4)CC3)ccc21 | -6 | -13 | -1 | 1 | . | 7
O=C1c2cccc3c(N4CCCCC4)ccc(c23)C(=O)N1CCO | 10 | -59 | 0 | 3 | 2 | 4
Cn1c(=O)cc(OCC(=O)N2CCC(N3CCCCC3)CC2)c2ccccc21 | -5 | -9 | -3 | 2 | . | 2
Cc1cc(N2CCCC2)nc2ccc(NC(=S)NCCCOC(C)C)cc12 | 93* | -5 | 0 | 2 | . | 7
COc1ccc(/C=C/C(=O)NC2CCCCCCC2)cc1S(=O)(=O)N1CCOCC1 | 88* | -26 | 4 | 10 | 2 | 5
CC(C)NC(=S)NC(=O)/C=C/c1ccc(F)cc1 | -1 | 7 | 5 | 3 | 0 | 4
COc1ccc(N=CC2=C(Nc3ccc(OC)cc3)c3c(C)nn(-c4ccccn4)c3CC2)cc1 | 100* | 17 | -5 | 4 | . | 0
Cn1c(SCc2ccc(Cl)cc2)nnc1-c1ccc2nonc2c1 | . | . | 0 | . | 0 | 4
Cn1c(=O)[nH]c(=O)c2c1nc(N1CCCCC1)n2CCCSc1nnnn1-c1ccccc1 | 7 | -18 | 5 | 4 | 0 | 3
O=C(Cc1ccccc1)Nc1ccccc1N1CCN(c2ccccc2)CC1 | 8 | -10 | -4 | 4 | . | 0
COc1ccc(C2c3c(-c4ccccc4O)n[nH]c3C(=O)N2CCc2ccc(OC)c(OC)c2)cc1 (stereo not drawn) | 89* | 1 | 1 | 2 | . | 3
O=C(CC(=O)NC1CCCCC1)N/N=C/c1ccccc1F | 5 | -18 | -4 | 4 | -1 | 0
O=C(COC(=O)[C@H](Cc1c[nH]c2ccccc12)NC(=O)c1ccc(Cl)cc1)Nc1ccc2c(c1)OCO2 | 100* | -4 | 1 | 2 | . | 4
CCOC(=O)c1c(C)oc2c1c(C=NCc1ccccn1)c(O)c1ccccc12 | 98* | 1 | 4 | 5 | 2 | 11
SMILES | Lmaj promast | APP 5UTR inh | Ba/F3 V617F tox | MT stabilize HCS | b-catenin transl | BaF3 parental
COc1ccc(-c2nc3ccccc3c(=O)n2CCOc2cc(C)ccc2C)cc1 | 28 | -24 | -1 | 3 | 5 | 8
CCc1cc(OCCCSc2nc(C)cc(=O)[nH]2)ccc1Cl | -1 | -19 | 3 | 3 | -2 | 9
COc1ccccc1N1CCN(C(=O)C2CC=CCC2C(=O)O)CC1 (stereo not drawn) | -12 | 6 | 1 | 2 | 0 | 6
Cc1cc(C)c(C)c(S(=O)(=O)NCc2cccnc2)c1C | -1 | 4 | 4 | 3 | 0 | 6
Cc1cc(Cl)c(OCCOCCN2CCCCC2)c(Br)c1 | 97* | -10 | 0 | 2 | . | 3
CCOC(=O)CNC(=O)CSc1nnc(NC(=O)c2ccccc2Cl)s1 | 0 | -18 | 0 | 3 | -2 | -6
O=C1CSC(c2cccnc2)N1Cc1ccc(Cl)cc1Cl (stereo not drawn) | . | . | -6 | . | 0 | 0
CSc1ccc(/C=C/C(=O)c2ccc(NC(=O)C(C)C)cc2)cc1 | 100* | -7 | -4 | 4 | 0 | 0
CC1Cc2ccccc2N1C(=O)CN1CCC(n2nnc3cc(C(F)(F)F)ccc32)CC1 (stereo not drawn) | 95* | . | 1 | 2 | . | 4
C/C(=C\C(=O)c1ccc(Cl)cc1)Nc1ccc(N2CCOCC2)cc1 | -2 | -9 | 33* | 1 | . | 28*
CC(=O)c1cc(CN2CCC(N3CCC(C(=O)N4CCCC4)CC3)CC2)cs1 | 13 | -1 | -1 | 1 | 0 | 7
CSC(=S)N/N=C(\C)c1ccccc1 | 100* | 3 | -2 | 4 | -4 | 2
CCC(C(=O)NNC(=O)c1cnccn1)c1ccccc1 (stereo not drawn) | -2 | -4 | -2 | 3 | -2 | -1
CC(=O)O[C@@H]1[C@H]2[C@@H](C[C@@H](C)[C@@H]3CCC(=O)[C@@]13C)OC(=O)[C@@H]2C | . | . | . | . | -2 | .
O=C(Cc1csc(-c2ccccc2)n1)Nc1ccc(C(F)(F)F)cc1 | 87* | 1 | -1 | 3 | 2 | 5
O=C(NCCN1CCOCC1)c1ccc2c(c1)N(Cc1cccc(F)c1)C(=O)c1ccccc1S2 | 100* | 1 | 5 | 3 | 0 | 10
O=S(=O)(c1cccc(Cl)c1Cl)N1CCCCC1 | 1 | -9 | 3 | 4 | 1 | 5
COc1ccc(/C=N/NC(=O)c2[nH]nc3c2CCc2ccccc2-3)cc1OC | 0 | 3 | -2 | 22* | 127* | 3
CN(C)/C=C(\C=O)c1ccc(Cl)cc1Cl | -1 | -6 | 4 | 5 | 1 | 11
COc1ccc(-c2coc3c(CN4CCCCC4)c(O)c(CN4CCCCC4)c(O)c3c2=O)cc1 | -3 | -14 | 1 | 3 | . | 12
N=c1c2c(n(Cc3ccc(Br)cc3)c3c1CCC3)CCCC2 | 100* | -3 | 100* | 3 | -2 | 75*
CCOC(=O)c1c(C)oc2c1c(C=NCC1CCCO1)c(O)c1ccccc12 (stereo not drawn) | 98* | 2 | 7 | 4 | -1 | 8
Cc1ccc2c(c1)C(=O)C(=O)N2CCOc1ccccc1 | 34 | 79* | 92* | 2 | 0 | 87*
Cc1sc2nc(-c3ccccn3)[nH]c(=O)c2c1-c1ccccc1 | 99* | 23 | -2 | 3 | 2 | 3
COc1ccc(C(=O)C2CCCN(Cc3cccn3-c3ccc(Cl)cn3)C2)c(OC)c1 (stereo not drawn) | 95* | -12 | 8 | 4 | 0 | 11
